Source: ChEMBL document CHEMBL1137146, “Thiourea inhibitors of herpesviruses. Part 3: Inhibitors of varicella zoster virus” (Bioorg Med Chem Lett, 2004)

What follows are compounds tested on Human alphaherpesvirus 3 (assay: inhibitory concentration against Varicella zoster virus). Settings: not given.
Type: functional, organism-based
Method in brief: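 Compounds serially diluted and tested in duplicate against VZV. IC50 obtained by curve fitting with a sigmoidal Hill slope (0–100) model. The rest of the assay procedure follows earlier published work and is not given here.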

Row | IC50 | SMILES
1 | 700 nM | C[C@@H](NC(=S)Nc1ccc(NC(=O)c2ccccc2F)cc1)c1ccccc1 (stereo in doubt; 9)
2 | > 19100 nM | C[C@@H](NC(=S)Nc1ccc(NC(=O)c2ccccc2F)cc1)c1ccccc1 (stereo in doubt; 10)
3 | 130 nM | C[C@@H](NC(=S)Nc1ccc(NC(=O)c2ccccc2F)cc1)c1ccc(Br)cc1 (stereo in doubt; 11)
4 | 49100 nM | C[C@@H](NC(=S)Nc1ccc(NC(=O)c2ccccc2F)cc1)c1ccc(Br)cc1 (stereo in doubt; 12)

Same assay, conditions: Human alphaherpesvirus 3

Row | IC50 | SMILES
5 | 110 nM | CC(/N=C(\S)Nc1ccc(NC(=O)c2ccccc2F)c(C#N)c1)c1cc2ccccc2o1 (stereo not drawn)
6 | 600 nM | CC(/N=C(\S)Nc1ccc(NC(=O)c2ccccc2F)cc1)c1ccc(F)cc1 (stereo not drawn)
7 | 70 nM | CC(/N=C(\S)Nc1cc(Br)c(NC(=O)c2ccccc2F)c(Br)c1)c1ccc(F)cc1 (stereo not drawn)
8 | 30 nM | CC(NC(=O)Nc1ccc(NC(=O)c2ccccc2F)c(C#N)c1)c1ccc(F)cc1 (stereo not drawn)
9 | 110 nM | CC(/N=C(\S)Nc1ccc(NC(=O)c2ccccc2F)c(C#N)c1)c1ccc(F)cc1 (stereo not drawn)
10 | 180 nM | CC(/N=C(\S)Nc1ccc(NC(=O)c2cc3ccccc3cn2)cc1)c1ccc(F)cc1 (stereo not drawn)
11 | 110 nM | CC(NC(=O)Nc1ccc(NC(=O)c2ccccc2F)c(C#N)c1)c1cc2ccccc2o1 (stereo not drawn)
12 | 210 nM | CC(/N=C(\S)Nc1ccc(NC(=O)c2ccccc2F)cc1)c1ccc(Cl)cc1 (stereo not drawn)
13 | 90 nM | CC(/N=C(\S)Nc1ccc(NC(=O)c2ccc3ccccc3n2)cc1)c1ccc(F)cc1 (stereo not drawn)
14 | 1540 nM | COc1cc(NC(=O)c2ccccc2F)ccc1/N=C(\S)NC(C)c1ccc(F)cc1 (stereo not drawn)
15 | 120 nM | Cc1cc(N/C(S)=N/C(C)c2ccc(F)cc2)ccc1NC(=O)c1ccccc1F (stereo not drawn)
16 | 990 nM | Cc1cc(NC(=O)c2ccccc2F)ccc1N/C(S)=N/C(C)c1ccc(F)cc1 (stereo not drawn)
17 | 1370 nM | CC(/N=C(\S)Nc1ccc(NC(=O)c2ccccc2F)cc1Cl)c1ccc(F)cc1 (stereo not drawn)
18 | 9480 nM | CC(/N=C(\S)Nc1ccc(NC(=O)c2ccccc2F)cc1)c1c[nH]c2ccccc12 (stereo not drawn)
19 | 9700 nM | CC(C)(/N=C(\S)Nc1ccc(NC(=O)c2ccccc2F)cc1)c1ccccc1
20 | 1300 nM | CC(NC(=S)Nc1ccc(NC(=O)c2ccccc2F)cc1)c1ccccc1 (stereo not drawn)
21 | 180 nM | CC(/N=C(\S)Nc1ccc(NC(=O)c2ccccc2F)cc1)c1cc2ccccc2o1 (stereo not drawn)
22 | 190 nM | CC(/N=C(\S)Nc1ccc(-c2cc(-c3ccnc4ccccc34)no2)cc1)c1ccc(F)cc1 (stereo not drawn)
23 | 4510 nM | CC(/N=C(\S)Nc1ccc(NC(=O)c2ccccc2F)cc1)c1ccc2ccccc2c1 (stereo not drawn)
24 | > 26300 nM | O=C(Nc1ccc(N/C(S)=N/Cc2ccccc2)cc1)c1ccccc1F
25 | > 17600 nM | CCC(/N=C(\S)Nc1ccc(NC(=O)c2ccccc2F)cc1)c1ccc(F)cc1 (stereo not drawn)
26 | 570 nM | CCOc1cc(N/C(S)=N/C(C)c2ccc(F)cc2)ccc1NC(=O)c1ccccc1F (stereo not drawn)
27 | 190 nM | CC(/N=C(\S)Nc1ccc(-c2cc(Cc3ccccc3)no2)cc1)c1ccc(F)cc1 (stereo not drawn)
28 | 60 nM | CC(/N=C(\S)Nc1ccc(NC(=O)c2ccccc2F)c(C(F)(F)F)c1)c1ccc(F)cc1 (stereo not drawn)
29 | 420 nM | CC(NC(=S)Nc1ccc(NC(=O)c2ccccc2F)cc1)c1ccc(Br)cc1 (stereo not drawn)
30 | 90 nM | COc1cc(N/C(S)=N/C(C)c2ccc(F)cc2)ccc1NC(=O)c1ccccc1F (stereo not drawn)
31 | 960 nM | CC(/N=C(\S)Nc1ccc(NC(=O)c2ccccc2F)cc1)c1ccc(C#N)cc1 (stereo not drawn)
32 | 190 nM | COc1ccccc1C(=O)Nc1ccc(N/C(S)=N/C(C)c2ccc(F)cc2)cc1 (stereo not drawn)
33 | 3560 nM | CC(/N=C(\S)Nc1ccc(NC(=O)c2ccccc2F)cc1)c1csc2ccccc12 (stereo not drawn)
